From ChEMBL document CHEMBL5247575 (J Med Chem, 2018)

Tests used:
Escherichia coli [1] = assay: Antibacterial activity against Escherichia coli DH10B transfected with pBC SK (-) KPC-3 by broth microdilution method; type: functional
Bacteria = assay: Inhibition of bacteria KPC-2 assessed as second order rate constant K2/K using nitrocefin as substrate
Procedure, shortened: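 Steady-state kinetics, 10 mM phosphate-buffered saline pH 7.4. Progress curves recorded with fixed enzyme and nitrocefin and increasing nM inhibitor. Each curve fitted to a time-course equation to give k_obs. k2/K derived from these and corrected for nitrocefin concentration relative to its Km.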

Escherichia coli [2] = assay: Antibacterial activity against Escherichia coli DH10B transfected with pBC SK (-) OXA-48 by broth microdilution method; type: functional
Escherichia coli [3] = assay: Synergistic antibacterial activity against Escherichia coli DH10B transfected with pBC SK (-) KPC-2 assessed as cefepime MIC at 4 ug/ml by broth microdilution method; type: functional; details: dose 4 µg/ml
Escherichia coli [4] = assay: Synergistic antibacterial activity against Escherichia coli DH10B transfected with pBC SK (-) PDC-3 assessed as cefepime MIC at 4 ug/ml by broth microdilution method; type: functional; details: dose 4 µg/ml
Procedure, shortened: (§1)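 Broth microdilution per CLSI guidelines, using custom frozen panels. […] Each partner drug was also tested alone. MICs were run in triplicate and the modal value is reported.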

Klebsiella pneumoniae [5] = assay: Synergistic antibacterial activity against Klebsiella pneumoniae 776/1742 producing KPC-2 assessed as cefepime MIC at 4 ug/ml by broth microdilution method; type: functional; details: dose 4 µg/ml
Klebsiella pneumoniae [6] = assay: Synergistic antibacterial activity against Klebsiella pneumoniae 901/1860 producing KPC-3 assessed as cefepime MIC at 4 ug/ml by broth microdilution method; type: functional; details: dose 4 µg/ml
Klebsiella pneumoniae [7] = assay: Synergistic antibacterial activity against Klebsiella pneumoniae 935/1884 producing KPC-3 assessed as cefepime MIC at 4 ug/ml by broth microdilution method; type: functional; details: dose 4 µg/ml
Klebsiella pneumoniae [8] = assay: Synergistic antibacterial activity against Klebsiella pneumoniae 977/1916 producing KPC-3 assessed as cefepime MIC at 4 ug/ml by broth microdilution method; type: functional; details: dose 4 µg/ml
Klebsiella pneumoniae [9] = assay: Synergistic antibacterial activity against Klebsiella pneumoniae 761/1723 producing KPC-3 assessed as cefepime MIC at 4 ug/ml by broth microdilution method; type: functional; details: dose 4 µg/ml; procedure, shortened: as §1
Klebsiella pneumoniae [10] = assay: Synergistic antibacterial activity against Klebsiella pneumoniae CAV 1543 producing OXA-48 assessed as cefepime MIC at 4 ug/ml by broth microdilution method; type: functional; details: dose 4 µg/ml
Klebsiella pneumoniae [11] = assay: Synergistic antibacterial activity against Klebsiella pneumoniae jefferson 1775 producing OXA-48 assessed as cefepime MIC at 4 ug/ml by broth microdilution method; type: functional; details: dose 4 µg/ml
Pseudomonas aeruginosa [12] = assay: Synergistic antibacterial activity against Pseudomonas aeruginosa CL232 assessed as cefepime MIC at 4 ug/ml by broth microdilution method; type: functional; details: dose 4 µg/ml
Pseudomonas aeruginosa [13] = assay: Synergistic antibacterial activity against Pseudomonas aeruginosa 776 assessed as cefepime MIC at 4 ug/ml by broth microdilution method; type: functional; details: dose 4 µg/ml
Acinetobacter baumannii [14] = assay: Synergistic antibacterial activity against Acinetobacter baumannii PR420 producing OXA-23/24/40 assessed as cefepime MIC at 4 ug/ml by broth microdilution method; type: functional; details: dose 4 µg/ml
Acinetobacter baumannii [15] = assay: Synergistic antibacterial activity against Acinetobacter baumannii PR440 producing OXA-23/24/40 assessed as cefepime MIC at 4 ug/ml by broth microdilution method; type: functional; details: dose 4 µg/ml
Escherichia coli [16] = assay: Synergistic antibacterial activity against Escherichia coli DH10B transfected with pBC SK (-) KPC-2 assessed as meropenem MIC at 4 ug/ml by broth microdilution method; type: functional; details: dose 4 µg/ml
Escherichia coli [17] = assay: Synergistic antibacterial activity against Escherichia coli DH10B transfected with pBC SK (-) KPC-3 assessed as meropenem MIC at 4 ug/ml by broth microdilution method; type: functional; details: dose 4 µg/ml
Escherichia coli [18] = assay: Synergistic antibacterial activity against Escherichia coli DH10B transfected with pBC SK (-) PDC-3 assessed as meropenem MIC at 4 ug/ml by broth microdilution method; type: functional; details: dose 4 µg/ml; procedure, shortened: as §1
Escherichia coli [19] = assay: Synergistic antibacterial activity against Escherichia coli DH10B transfected with pBC SK (-) OXA-48 assessed as meropenem MIC at 4 ug/ml by broth microdilution method; type: functional; details: dose 4 µg/ml; procedure, shortened: as §1
Klebsiella pneumoniae [20] = assay: Synergistic antibacterial activity against Klebsiella pneumoniae 1108/1989 producing KPC-3 assessed as meropenem MIC at 4 ug/ml by broth microdilution method; type: functional; details: dose 4 µg/ml; procedure, shortened: as §1
Klebsiella pneumoniae [21] = assay: Synergistic antibacterial activity against Klebsiella pneumoniae 1354/2241 producing KPC-3 assessed as meropenem MIC at 4 ug/ml by broth microdilution method; type: functional; details: dose 4 µg/ml; procedure, shortened: as §1
Klebsiella pneumoniae [22] = assay: Synergistic antibacterial activity against Klebsiella pneumoniae CAV 1636 producing OXA-181 assessed as meropenem MIC at 4 ug/ml by broth microdilution method; type: functional; details: dose 4 µg/ml
Acinetobacter baumannii [23] = assay: Synergistic antibacterial activity against Acinetobacter baumannii PR323 producing OXA-24/40 assessed as meropenem MIC at 4 ug/ml by broth microdilution method; type: functional; details: dose 4 µg/ml
Acinetobacter baumannii [24] = assay: Synergistic antibacterial activity against Acinetobacter baumannii PR381 producing OXA-24/40 assessed as meropenem MIC at 4 ug/ml by broth microdilution method; type: functional; details: dose 4 µg/ml
Acinetobacter baumannii [25] = assay: Synergistic antibacterial activity against Acinetobacter baumannii PR476 producing OXA-24/40 assessed as meropenem MIC at 4 ug/ml by broth microdilution method; type: functional; details: dose 4 µg/ml
Acinetobacter baumannii [26] = assay: Synergistic antibacterial activity against ADC deleted Acinetobacter baumannii transfected with pWH1266 producing OXA-24/40 assessed as meropenem MIC at 4 ug/ml by broth microdilution method; type: functional; details: dose 4 µg/ml
[27] = Binding affinity to bacteria ADC-7 assessed as dissociation constant

SMILES: O.O=C(NC1CCNCC1)[C@@H]1CC[C@@H]2CN1C(=O)N2OS(=O)(=O)O [RELEBACTAM]
- MIC (Escherichia coli [1]): > 16 µg/mL
- K (Bacteria): 2.8 10^4/M/s
- MIC (Escherichia coli [2]): > 16 µg/mL
- MIC (Escherichia coli [3]): ≤ 0.12 µg/mL
- MIC (Escherichia coli [4]): ≤ 0.12 µg/mL
- MIC (Klebsiella pneumoniae [5]): 1 µg/mL
- MIC (Klebsiella pneumoniae [6]): ≤ 0.12 µg/mL
- MIC (Klebsiella pneumoniae [7]): ≤ 0.12 µg/mL
- MIC (Klebsiella pneumoniae [8]): 0.25 µg/mL
- MIC (Klebsiella pneumoniae [9]): ≤ 0.12 µg/mL
- MIC (Klebsiella pneumoniae [10]): 2 µg/mL
- MIC (Klebsiella pneumoniae [11]): 0.25 µg/mL
- MIC (Pseudomonas aeruginosa [12]): 16 µg/mL
- MIC (Pseudomonas aeruginosa [13]): 16 µg/mL
- MIC (Acinetobacter baumannii [14]): > 16 µg/mL
- MIC (Acinetobacter baumannii [15]): > 16 µg/mL
- MIC (Escherichia coli [16]): ≤ 0.12 µg/mL
- MIC (Escherichia coli [17]): ≤ 0.12 µg/mL
- MIC (Escherichia coli [18]): ≤ 0.12 µg/mL
- MIC (Escherichia coli [19]): 0.25 µg/mL
- MIC (Klebsiella pneumoniae [20]): ≤ 0.12 µg/mL
- MIC (Klebsiella pneumoniae [21]): ≤ 0.12 µg/mL
- MIC (Klebsiella pneumoniae [22]): 16 µg/mL
- MIC (Acinetobacter baumannii [23]): > 16 µg/mL
- MIC (Acinetobacter baumannii [24]): > 16 µg/mL
- MIC (Acinetobacter baumannii [25]): 0.25 µg/mL
- MIC (Acinetobacter baumannii [26]): > 16 µg/mL

SMILES: NC(=O)[C@@H]1CC[C@@H]2CN1C(=O)N2OS(=O)(=O)[O-].[Na+] [AVIBACTAM SODIUM]
- MIC (Escherichia coli [1]): > 16 µg/mL
- K (Bacteria): 1.3 10^4/M/s
- Kd [27]: 90 nM
- MIC (Escherichia coli [2]): > 16 µg/mL
- MIC (Escherichia coli [3]): ≤ 0.12 µg/mL
- MIC (Escherichia coli [4]): ≤ 0.12 µg/mL
- MIC (Klebsiella pneumoniae [5]): 0.5 µg/mL
- MIC (Klebsiella pneumoniae [6]): ≤ 0.12 µg/mL
- MIC (Klebsiella pneumoniae [7]): ≤ 0.12 µg/mL
- MIC (Klebsiella pneumoniae [8]): ≤ 0.12 µg/mL
- MIC (Klebsiella pneumoniae [9]): ≤ 0.12 µg/mL
- MIC (Klebsiella pneumoniae [10]): 0.25 µg/mL
- MIC (Klebsiella pneumoniae [11]): ≤ 0.12 µg/mL
- MIC (Pseudomonas aeruginosa [12]): > 16 µg/mL
- MIC (Acinetobacter baumannii [14]): > 16 µg/mL
- MIC (Acinetobacter baumannii [15]): 16 µg/mL
- MIC (Escherichia coli [16]): ≤ 0.12 µg/mL
- MIC (Escherichia coli [17]): ≤ 0.12 µg/mL
- MIC (Escherichia coli [18]): ≤ 0.12 µg/mL
- MIC (Escherichia coli [19]): ≤ 0.12 µg/mL
- MIC (Klebsiella pneumoniae [20]): ≤ 0.12 µg/mL
- MIC (Klebsiella pneumoniae [21]): ≤ 0.12 µg/mL
- MIC (Klebsiella pneumoniae [22]): 1 µg/mL
- MIC (Acinetobacter baumannii [23]): > 16 µg/mL
- MIC (Acinetobacter baumannii [24]): > 16 µg/mL
- MIC (Acinetobacter baumannii [25]): 0.25 µg/mL
- MIC (Acinetobacter baumannii [26]): > 16 µg/mL
